Assay results of several laboratories.
Lines come from different studies, so protocols differ.

N#Cc1ccc(Nc2nc(N)cc(Oc3c(F)cc(-c4ccc(C#N)cc4)cc3F)n2)cc1
Cmax (Sprague-Dawley rat; plasma; oral; 5 mg/kg): 15.4 ng/mL

CCc1cc(OC)c2nccc(N3CCc4c(cc(Cn5ccnc5)cc4-c4cn(C)nc4C(F)(F)F)C3=O)c2c1
Cmax (male Sprague-Dawley rat; plasma; oral; 50 mg/kg): 2700 ng/mL

CC[C@H](C)[C@H](NC(=O)[C@H](Cc1ccccc1)NC(=O)[C@H](CCC(=O)O)NC(=O)[C@H](CCCNC(=N)N)NC(=O)[C@H](C)NC(=O)[C@H](C)NC(=O)[C@H](CCC(N)=O)NC(=O)[C@H](CCC(=O)O)NC(=O)[C@H](CCC(=O)O)NC(=O)[C@H](CC(C)C)NC(=O)[C@H](Cc1ccc(O)cc1)NC(=O)[C@H](CO)NC(=O)[C@H](CO)NC(=O)[C@@H](NC(=O)[C@H](CC(=O)O)NC(=O)[C@H](CO)NC(=O)[C@@H](NC(=O)[C@H](Cc1ccccc1)NC(=O)[C@@H](NC(=O)CNC(=O)[C@H](CCC(=O)O)NC(=O)[C@H](C)NC(=O)CCc1c[nH]cn1)[C@@H](C)O)[C@@H](C)O)C(C)C)C(=O)N[C@@H](C)C(=O)N[C@@H](Cc1c[nH]c2ccccc12)C(=O)N[C@@H](CC(C)C)C(=O)N[C@H](C(=O)N[C@@H](CCCNC(=N)N)C(=O)NCC(=O)N[C@@H](CCCNC(=N)N)C(=O)N[C@@H](CCCCNC(=O)COCCOCCNC(=O)COCCOCCNC(=O)CC[C@H](NC(=O)CCCCCCCCCCCCCCCCC(=O)O)C(=O)O)C(=O)O)C(C)C
Cmax (rat; plasma; subcutaneous; 20 nmol/kg): 64.2 nM

N#Cc1[nH]nnc1-c1cccc(-c2cc(F)cc(C(F)(F)F)c2)c1
Cmax (male Sprague-Dawley rat; plasma; oral; 10 mg/kg): 5750 ng/mL

COc1cc2c3c(n(CCCN4CCOCC4)c(=O)c2cc1OC)-c1cc2c(cc1C3=O)OCO2
Cmax (female Fischer 344 rat; plasma; intravenous; 12 mg/m²; single dose): 301 ng/mL

CCc1cc(C(=O)NC)c2nccc(N3CCc4c(cc(Cn5ccnc5)cc4-c4cn(C)nc4C(F)(F)F)C3=O)c2c1
Cmax (male Sprague-Dawley rat; plasma; oral; 100 mg/kg; single dose): 10100 ng/mL

Cc1c(-c2ccccc2)cccc1N1C(=O)c2cc(CN[C@H](C(=O)O)C(C)O)c(OCc3cccc(C#N)c3)cc2C1=O (some centres unmarked)
Cmax (Sprague-Dawley rat; plasma; oral; 50 mg/kg): 26 ng/mL

Oc1c(Br)cc(Cl)c2cccnc12
Cmax (Sprague-Dawley rat; plasma; oral; 20 mg/kg): 1700 ng/mL

COCc1nn(Cc2ccc(Cn3ccccc3=O)cc2)cc1C(=O)NCc1nccc(OC)c1C
Cmax (male Sprague-Dawley rat; plasma; oral; 10 mg/kg): 1020 ng/mL

Cc1noc(-c2cc3cc(-c4nc(C(=O)NCc5ccncc5)[nH]c4C)ccc3[nH]2)n1
Cmax (Sprague-Dawley rat; plasma; oral; 10 mg/kg; suspension): 2200 nM

COCc1nn(Cc2ccc(Cn3ccccc3=O)cc2)cc1C(=O)NCc1c(F)ccc(OC)c1F
Cmax (male Sprague-Dawley rat; plasma; oral; 10 mg/kg): 2890 ng/mL

COc1ccc2c(=O)n(C)c(-c3ccccc3)nc2c1
Cmax (male Sprague-Dawley rat; plasma; intravenous; 2 mg/kg): 2130 ng/mL

CNCc1cc(-c2ccccc2F)n(S(=O)(=O)c2cccnc2)c1
Cmax (Sprague-Dawley rat; plasma; oral; 10 mg/kg): 245 ng/mL

O=C(Nc1cc(F)c(F)c(F)c1)c1ccc(F)c(S(=O)(=O)NCc2cccc(B(O)O)c2)c1
Cmax (male Sprague-Dawley rat; plasma; intravenous; 2 mg/kg): 460 ng/mL

COc1nc(-c2cc(C)c(N[C@@H](C)c3cc(F)cc(F)c3)nn2)ccc1-n1cnc(C)c1
Cmax (male Sprague-Dawley rat; plasma; oral; 5 mg/kg; single dose): 3240 ng/mL

N#Cc1[nH]nnc1-c1cccc(OCc2cc(C(F)(F)F)ccc2C(F)(F)F)c1
Cmax (male Sprague-Dawley rat; plasma; oral; 10 mg/kg): 4820 ng/mL

CC(C)(C)C[C@H]1N[C@@H](C(=O)NCC[C@H](O)CO)[C@H](c2cccc(Cl)c2)[C@@]12C(=O)Nc1cc(Cl)c(F)cc12
Cmax (rat; plasma; oral; 25 mg/kg): 6400 nM

CCOC(=O)[C@@]12C[C@@H]1[C@@H](n1ccc3c(NC)nc(C#Cc4ccc(Cl)s4)nc31)[C@H](O)[C@@H]2O
Cmax (male Sprague-Dawley rat; plasma; oral; 3 mg/kg): 67.1 ng/mL

CCc1nc(C(N)=O)c(Nc2ccc(N3CCC(N4CCN(C)CC4)CC3)c(OC)c2)nc1NC1CCOCC1
Cmax (male Sprague-Dawley rat; plasma; oral; 10 mg/kg): 341 ng/mL

CC(C)OC(=O)NC1CCN(Cc2cc(Cl)c3cccnc3c2O)CC1
Cmax (rat; blood; intraperitoneal; 30 mg/kg): 200 nM

C=CC(=O)N1CC2CC(n3nc(-c4ccc(C(=O)Nc5ccccn5)cc4)c4c(N)ncnc43)CC2C1 (centres unmarked)
Cmax (male Wistar rat; plasma; oral; 100 mg/kg): 2880 ng/mL

COc1cc(/C=C/C(=O)CC(=O)/C=C/c2ccc(O)c(OC)c2)ccc1O
Cmax (male Sprague-Dawley rat; plasma; oral; 100 mg/kg): 5.99 ng/mL

Cl.Clc1ccc2c(c1)nc(N1CCNCC1)n2Cc1ccccc1
Cmax (rat; plasma; oral; 5 mg/kg): 800 nM
